Data: ChEMBL document CHEMBL5532718, “Identification and Evaluation of Reversible Covalent Binders to Cys55 of Bfl-1 from a DNA-Encoded Chemical Library Screen” (ACS Med Chem Lett, 2024)

Experiments:
Bcl-2-related protein A1 [1] = molecular target: T1, Bcl-2-related protein A1 (Homo sapiens, UniProt Q16548); test: Inhibition of N-terminal His6-tagged recombinant human Bfl-1 (1 to 151 residues) expressed in Escherichia coli BL21-Gold (DE3) using HyLite Fluor 647-labeled BIM peptide as substrate incubated for 120 mins by TR-FRET assay
T1 sequence (Q16548 whole entry): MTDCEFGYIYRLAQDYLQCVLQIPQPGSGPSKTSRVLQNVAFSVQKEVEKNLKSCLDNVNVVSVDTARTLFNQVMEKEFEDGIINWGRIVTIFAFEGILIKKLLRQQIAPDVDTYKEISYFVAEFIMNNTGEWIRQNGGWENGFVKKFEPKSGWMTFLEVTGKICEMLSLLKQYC
Method in brief: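 Bfl-1 binding read as displacement of a labeled BIM peptide probe in a TR-FRET assay, reported as IC50 in μM.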

[2] = Lipophilicity, logD of compound in octanol/water at pH 7.4 by shake-flask method; format: physicochemical
[3] = molecular target: Induced myeloid leukemia cell differentiation protein Mcl-1 (Homo sapiens, UniProt Q07820); test: Inhibition of Mcl-1 (unknown origin) incubated for 120 mins by TR-FRET assay
Induced myeloid leukemia cell differentiation protein Mcl-1, sequence (Q07820 whole entry): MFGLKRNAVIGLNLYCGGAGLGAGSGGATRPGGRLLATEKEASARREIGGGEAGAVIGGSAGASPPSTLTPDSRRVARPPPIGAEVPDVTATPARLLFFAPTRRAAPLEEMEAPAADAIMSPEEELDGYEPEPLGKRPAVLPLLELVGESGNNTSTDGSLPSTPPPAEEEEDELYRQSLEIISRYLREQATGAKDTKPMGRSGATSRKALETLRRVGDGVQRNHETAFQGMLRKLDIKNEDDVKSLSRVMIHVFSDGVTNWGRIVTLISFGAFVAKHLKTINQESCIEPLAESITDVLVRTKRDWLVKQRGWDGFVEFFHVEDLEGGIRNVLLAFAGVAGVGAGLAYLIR

[4] = molecular target: Apoptosis regulator Bcl-2 (Homo sapiens, UniProt P10415); test: Inhibition of Bcl-2 (unknown origin) incubated for 120 mins by TR-FRET assay
Apoptosis regulator Bcl-2, sequence (P10415 whole entry): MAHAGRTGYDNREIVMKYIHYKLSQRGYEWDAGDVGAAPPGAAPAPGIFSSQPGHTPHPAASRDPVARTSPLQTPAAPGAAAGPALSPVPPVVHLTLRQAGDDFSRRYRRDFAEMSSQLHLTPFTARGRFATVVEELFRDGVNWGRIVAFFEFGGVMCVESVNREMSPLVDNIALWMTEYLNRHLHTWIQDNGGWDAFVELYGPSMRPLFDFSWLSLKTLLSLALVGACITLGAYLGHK

Bcl-2-like protein 1 = Bcl-2-like protein 1 (Homo sapiens, UniProt Q07817); test: Inhibition of Bcl-xl (unknown origin) incubated for 120 mins by TR-FRET assay
Bcl-2-like protein 1, sequence (Q07817 whole entry, the tested form may be a part): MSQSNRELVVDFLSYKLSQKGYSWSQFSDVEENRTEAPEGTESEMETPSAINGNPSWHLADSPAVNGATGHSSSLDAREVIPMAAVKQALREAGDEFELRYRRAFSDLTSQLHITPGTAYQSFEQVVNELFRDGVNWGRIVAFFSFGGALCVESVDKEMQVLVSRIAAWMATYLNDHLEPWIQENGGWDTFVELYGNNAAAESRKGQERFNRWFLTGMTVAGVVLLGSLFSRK

Bcl-2-related protein A1 [5] = molecular target: T1, Bcl-2-related protein A1; test: Binding affinity of N-terminal His6-tagged recombinant human Bfl-1 (1 to 151 residues) expressed in Escherichia coli BL21-Gold (DE3) assessed as inhibition constant by MS analysis

CP(C)(=O)c1ccccc1/C=C(\C#N)C(=O)NCC1(c2ccccc2)CC1
IC50 (Bcl-2-related protein A1 [1]): 50 µM
logD [2]: 2

CN(C)C(=O)[C@H](Cc1ccc(C(F)(F)F)cc1)NC(=O)/C(C#N)=C/c1cccc(P(C)(C)=O)c1
IC50 (Bcl-2-related protein A1 [1]): > 100 µM
logD [2]: 2.2

CP(C)(=O)c1ccccc1/C=C(\C#N)C(=O)NCCc1ccc(Cl)cc1
IC50 (Bcl-2-related protein A1 [1]): 54 µM
logD [2]: 2.3

CN(C)C(=O)[C@@H](Cc1ccc(C(F)(F)F)cc1)NC(=O)/C(C#N)=C/c1ccccc1P(C)(C)=O
IC50 (Bcl-2-related protein A1 [1]): > 100 µM
logD [2]: 2.1

CN(C)C(=O)[C@H](Cc1ccc(C(F)(F)F)cc1)NC(=O)/C(C#N)=C/c1ccccc1S(C)(=O)=O
IC50 (Bcl-2-related protein A1 [1]): > 100 µM
logD [2]: 2.6

CP(C)(=O)c1ccccc1/C=C(\C#N)C(=O)NCC1(c2ccc(C(F)(F)F)cc2)CC1
IC50 (Bcl-2-related protein A1 [1]): 4.3 µM
logD [2]: 3

CN(C)C(=O)[C@H](Cc1ccc(C(F)(F)F)cc1)NC(=O)/C(C#N)=C/c1ccccc1P(C)(C)=O
IC50 (Bcl-2-related protein A1 [1]): 29 µM
IC50 [3]: > 100 µM
IC50 [4]: > 100 µM
IC50 (Bcl-2-like protein 1): > 100 µM
Ki (Bcl-2-related protein A1 [5]): 5.4 µM
logD [2]: 2

CN(C)C(=O)[C@H](Cc1ccc(C(F)(F)F)cc1)NC(=O)/C(C#N)=C/c1ccc(P(C)(C)=O)cc1
IC50 (Bcl-2-related protein A1 [1]): > 100 µM
logD [2]: 2.1

CN(C)C(=O)[C@H](Cc1ccc(C(F)(F)F)cc1)NC(=O)/C(C#N)=C/c1ccccc1
IC50 (Bcl-2-related protein A1 [1]): > 100 µM
logD [2]: 3.9

CP(C)(=O)c1ccccc1/C=C(\C#N)C(=O)NCCc1ccccc1
IC50 (Bcl-2-related protein A1 [1]): > 100 µM
logD [2]: 1.7

CP(C)(=O)c1ccccc1/C=C(\C#N)C(=O)NCCc1ccc(C(F)(F)F)cc1
IC50 (Bcl-2-related protein A1 [1]): 23 µM
logD [2]: 2.7

CP(C)(=O)c1ccccc1/C=C(\C#N)C(=O)NCCc1ccc(Cl)c(Cl)c1
IC50 (Bcl-2-related protein A1 [1]): 27 µM
logD [2]: 1.9

CN(C)C(=O)C(Cc1ccc(C(F)(F)F)cc1)NC(=O)/C(C#N)=C/c1ccccc1S(=O)(=O)N(C)C (racemic)
IC50 (Bcl-2-related protein A1 [1]): > 100 µM
logD [2]: 3.2

CN(C)C(=O)c1ccccc1/C=C(\C#N)C(=O)NC(Cc1ccc(C(F)(F)F)cc1)C(=O)N(C)C (racemic)
IC50 (Bcl-2-related protein A1 [1]): > 100 µM
logD [2]: 2.2
